Screening results: PubChem BioAssay, several laboratories
Rows were chosen to be rich in hits. Some 2.2% of all compounds tested hit in one or more screens of this group.
Efflux pump mplx: inhibitors of Candida antifungal efflux pumps expressed in yeast; S. cerevisiae Candida pump triplex, Nile Red efflux; inhibition, % at 10 µM; actives 0.44% (n = 330,000); AID 485275;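 active means plate passing quality check with inhibition over a set limit, or well fluorescence over plate mean plus 4 SD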;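 further: Nile Red retained in pooled yeast measured as flow cytometry median fluorescence; 0% = buffer negative control and 100% = Enniatin B positive control; higher means more Nile Red kept so more efflux inhibition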
HDAC3 inhib: inhibitors of human histone deacetylase 3. O15379. recombinant HDAC3, fluorogenic peptide/trypsin coupled, fluorescence. inhibition, % at 8.3 µM. actives 0.15% (n = 320,000). AID 2718; in the data active means inhibition above about 26%, passing the limit was not always enough; inconclusive means no clear call, values can overlap the other calls
Target sequence (O15379 whole entry, looked up): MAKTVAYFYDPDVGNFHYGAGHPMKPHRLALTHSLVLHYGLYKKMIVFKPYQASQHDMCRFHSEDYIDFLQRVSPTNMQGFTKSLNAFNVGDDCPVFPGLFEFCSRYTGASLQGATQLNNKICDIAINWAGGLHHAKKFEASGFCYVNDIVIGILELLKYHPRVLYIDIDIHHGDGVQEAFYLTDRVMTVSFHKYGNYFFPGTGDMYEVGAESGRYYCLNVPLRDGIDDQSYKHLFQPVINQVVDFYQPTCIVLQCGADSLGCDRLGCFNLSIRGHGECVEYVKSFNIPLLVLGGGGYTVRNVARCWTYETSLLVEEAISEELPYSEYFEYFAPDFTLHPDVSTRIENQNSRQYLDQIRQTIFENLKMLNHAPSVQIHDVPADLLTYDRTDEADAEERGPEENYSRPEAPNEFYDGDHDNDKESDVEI
PolyA inh: inhibitors of polyadenylation in S. cerevisiae; S. cerevisiae SKY197-pL101 polyadenylation reporter, beta-gal luminescence; efflux-impaired pdr1/pdr3 knockout yeast; score 100 = 6 SD above DMSO; activity score, % at 12 µM; actives 0.02% (n = 300,000);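 active means lowest replicate activity score at least 50, where 100 means six control SD above control mean; inconclusive means lowest score under 50 but half or more replicates reach 50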;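 further: yeast exposed to compound for 9 h at 30 °C; higher score means more reporter readthrough which indicates perturbed polyadenylation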
AI-2 QS modul: modulators of Vibrio harveyi AI-2 quorum sensing system. Vibrio harveyi JMH597 AI-2 luminescence/OD600 ratio, 9 h; stronger effect = lower value; strain lacks LuxN and CqsS sensors; 0 = neutral-control median. activity change, % at 7.5 µM. actives 0.4% (n = 300,000). AID 2094; in the data active means activity change below about -75%, passing the limit was not always enough; inconclusive means no clear call, values can overlap the other calls;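 further: luminescence divided by OD600 gain over 9 h not by final OD600 alone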
T cruzi repl: blocks replication of Trypanosoma cruzi; actives 1.4% (n = 300,000); inhibition, % (test concentration not listed); T. cruzi beta-gal in NIH3T3, luminescence, 90 h;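 active means mean inhibition across valid replicates above about 55%, limit read from the data; inconclusive means mean below that limit but half or more replicates reach it; inactive means mean below it, under half of replicates reach it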;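 further: signal also drops with host cell toxicity which is not excluded here; 0% = plate median of DMSO wells and 100% = zero luminescence signal; higher percent means less beta-gal luminescence so fewer parasites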
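System: mouse NIH/3T3 fibroblasts infected with β-gal-expressing T. cruzi Tulahuen C4 / Input: NIH/3T3 cells, 5,000 per well / Buffer or medium: Low-serum DMEM with 2% FBS / Probe or stimulus: 5000 reporter trypomastigotes per well / Schedule: ≥90 h infection period, 3 h prior cell attachment / Measured by: GalScreen luminescence, 60 min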
Active calls of the source: *; ? = inconclusive; . = not tested or not shown.

SMILES	Efflux pump mplx	HDAC3 inhib	PolyA inh	AI-2 QS modul	T cruzi repl
O=C(OCC(=O)N1CCN(c2ccccc2)CC1)c1ncc(Cl)c(Cl)c1Cl	0	5	-21	22	-2
COc1cc(NC(=O)COc2ccc(-n3ccnc3)cc2)cc(OC)c1	0	5	3	-5	-4
OC1CCN(Cc2cccc(Oc3ccccc3)c2)CC1	0	2	-9	8	68*
O=c1c2ccccc2sn1-c1cc(S(=O)(=O)N2CCOCC2)ccc1N1CCCC1	0	27*	11	40	47
CCCn1c(C(O)c2ccc(OC)c(OC)c2)nc2ccccc21 (configuration not stated)	0	-1	7	4	1
COc1cc(NC(=O)c2cccnc2Sc2ccc(C)c(C)c2)cc(OC)c1OC	0	1	1	36	5
CCCC(=O)N/N=C1\CS(=O)(=O)N(C)c2ccsc21	0	2	3	31	4
CCC1=C(OC(=O)N(CC)CC)N2C(=O)OC(=NCC3CC3)[C@]2(Cc2ccccc2)[C@H]2C1=CC[C@H]1C(=O)N(c3ccccc3)C(=O)[C@H]12	3.8*	14	-13	12	28
Cc1nc([N+](=O)[O-])cn1CC(=O)Nc1ccc(F)c(Cl)c1	0	-5	1	.	1
CN(C)c1nc(N)ncc1-c1ccc(Oc2ccccc2)cc1	0	-1	-21	9	70*
O=C1c2ccccc2C(=O)N1OS(=O)(=O)c1ccccc1	0	44*	8	19	9
Cc1cccc(C)c1Nc1nnc(SCC(=O)c2ccc(Br)s2)s1	0	27*	-17	23	26
Cc1ccc(N2CCN(C(=O)C3CCCN(c4ncnc5c4nc4n5CCCCC4)C3)CC2)c(C)c1 (configuration not stated)	0	1	7	-13	-6
C[C@H]1CN([C@@H](C)CO)C(=O)Cc2cc(NC(=O)Cc3ccccc3)ccc2O[C@H]1CN(C)C(=O)Nc1cccc2ccccc12	1	0	.	.	.
Cc1ccc(S(=O)(=O)CCC(=O)c2cccc([N+](=O)[O-])c2)cc1	0	-6	19	?	58*
CN1CCc2c(sc3c2c(=O)n(-c2ccccc2)c2nnc(SCc4ccccc4)n32)C1	0	2	-25	3	71*
CC1=Nc2ccccc2/C1=C/c1nc(-c2ccc(C)s2)oc1O	0	0	-47	6	-5
O=C(OC(c1ccc(NS(=O)(=O)c2ccccc2)cc1)(C(F)(F)F)C(F)(F)F)c1ccccc1	0	34*	3	4	7
Cc1cccc(OCc2nnc(SCC(=O)N3c4ccccc4CCc4ccccc43)o2)c1	0	1	-1	26	30
O=C(Nc1ccc(S(=O)(=O)N2CCOCC2)cc1)c1ccccc1F	0	-1	5	23	-10
CN(Cc1ccccc1)CC(O)COc1ccc(CNCCc2cccnc2)cc1 (configuration not stated)	0	6	4	7	37
O=C(N/N=C/c1ccc([N+](=O)[O-])s1)C(O)c1ccccc1 (configuration not stated)	0	2	-18	?	77*
Cc1ccc(S(=O)(=O)c2nc(-c3ccccc3)oc2NCCCN2CCOCC2)cc1	.	.	17	1	4
C[n+]1ccn(CC(=O)c2cccs2)c1	0	-7	7	7	-17
COc1ccc(OC)c(N/C(C)=C/C(=O)c2ccccc2)c1	0	11	-9	-7	56*
SMILES	Efflux pump mplx	HDAC3 inhib	PolyA inh	AI-2 QS modul	T cruzi repl
Cc1c(Cl)cccc1NC(=O)CS(=O)(=O)c1ccccc1	0	-3	-5	25	-9
COc1ccc(Cc2noc(CN3CCN(Cc4cccc(Cl)c4)CC3)n2)cc1OC	0	3	10	13	60*
COc1ccc(CCNC(=S)Nc2ccc(S(=O)(=O)Nc3ncccn3)cc2)cc1OC	0	2	-3	-6	6
Cc1ccc(C)c(SCC(=O)OCC(=O)NCCNC(=O)COC(=O)CSc2cc(C)ccc2C)c1	0	13	-8	27	0
O=C(Nc1ccc(Cl)c(Cl)c1)Nc1cc(S(=O)(=O)N2CCOCC2)ccc1N1CCCC1	0	3	-2	20	36
CC(C)(C)c1ccc(C(=O)N2CCN(CCNC(=O)C(=O)NCc3ccc(Cl)cc3)CC2)cc1	0	-3	-1	12	66*
CCOC(=O)C1=C(c2ccccc2)Nc2ncnn2C1c1ccc(C(=O)O)cc1 (configuration not stated)	0	.	23	1	-17
O=C(NCC(c1cccnc1)N1CCN(c2ccc(F)cc2)CC1)c1ccco1 (configuration not stated)	0	0	0	19	60*
COc1ccccc1NS(=O)(=O)c1cccc(NC(=O)c2sc3ccccc3c2Cl)c1	0	5	-1	18	78*
Cc1oc(-c2ccc(Cl)cc2)nc1CS(=O)CC(=O)NC1CCCC1 (configuration not stated)	0	4	12	5	-4
Cc1cc(C)c(S(=O)(=O)c2ccc(F)cc2C)c(Cl)n1	0	13	6	18	55*
Cc1ccc(S(=O)(=O)Nc2cccc3cccnc23)c([N+](=O)[O-])c1	0	.	72*	45	15
O=C(CCl)Nc1c2c(nn1-c1ccccc1)CSC2	0	-3	30	15	-14
C/C(=C\C(=O)c1ccccc1)Nc1ccc(N2CCOCC2)cc1	0	14	-19	13	64*
CCOc1cccc(CN2CCCC(N3CCc4cc(OC)c(OC)cc4C3)C2)c1O (configuration not stated)	1	-4	13	17	65*
FC(F)(F)COc1nc(N/N=C/c2cccnc2)nc(N2CCCCC2c2ccccn2)n1 (configuration not stated)	1	5	2	6	59*
CCSc1nnc(NC(=O)c2cnccn2)s1	0	1	-3	-2	-5
COc1ccc(COc2ccccc2C(=O)Nc2ccccn2)cc1[N+](=O)[O-]	0	-6	-19	17	-9
C/C(Cl)=C/Cc1c(C)[nH]c2ccc(C)cc2c1=O	0	3	10	0	71*
CC1CCCN(S(=O)(=O)c2ccc(NC(=O)C3CC(=O)N(c4ccccc4)C3)cc2)C1 (configuration not stated)	0	0	-11	.	29
Cc1ccc([N+](=O)[O-])cc1NC(=O)CN(C1CCCCC1)S(=O)(=O)c1ccc(Cl)cc1	.	.	-15	9	59*
COc1ccccc1NC(=O)CSC(N)=O	0	63*	-18	20	-8
CCOc1ccc(NC(=O)c2cccc(OC(=S)N3CCC(C)CC3)c2)cc1	0	5	-10	23	22
C=CCN(C(=O)CSc1nc2c(sc3ccccc32)c(=O)n1CCN(CC)CC)c1ccccc1	0	2	-18	22	82*
C/C(=C\C(=O)c1ccc(Cl)cc1)Nc1ccc(N2CCOCC2)cc1	0	-3	-7	17	26
COc1ccc(/C(N)=N/OC(=O)Cc2cccs2)cc1	0	3	?	-67	-17
CC(C)Oc1ccc(-c2nn(-c3ccccc3)cc2/C=c2\sc3ncnn3c2=O)cc1	0.9*	3	.	.	.
